Source: ChEMBL document CHEMBL1143122, “Novel analogs of D-e-MAPP and B13. Part 1: synthesis and evaluation as potential anticancer agents” (Bioorg Med Chem, 2008)

How the values were obtained:
[1] = Antiproliferative activity against human HL60(TB) cells after 48 hrs; type: functional, HL-60(TB); conditions: HL-60, 48 h
Outline: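 NCI 60-line panel screen: cells grown in RPMI 1640 with 5% fetal bovine serum and 2 mM L-glutamine, plated at 5,000–40,000 cells/well by doubling time, and preincubated 24 h at 37 °C in 5% CO2. Drugs were solubilised in DMSO at 400-fold the final maximum and tested at five 10-fold dilutions from 10−4 to 10−8 M for 48 h. Net protein was read spectrophotometrically, and the concentration giving 50% reduction was reported as log10 GI50.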

NCI-H23 = experiment: Antiproliferative activity against human NCI-H23 cells after 48 hrs; type: functional; conditions: NCI-H23, 48 h
Outline: (§1)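 NCI 60-cell screen. Cells were grown in RPMI 1640 with 5% FBS and 2 mM L-glutamine, then plated at 5,000–40,000 cells/well according to doubling time and preincubated for 24 h at 37 °C in 5% CO2. Compounds were dissolved in DMSO at 400× the top final concentration and tested at five 10-fold dilutions from 10−4 to 10−8 M for 48 h. Growth was read spectrophotometrically; GI50 is 50% net protein reduction.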

[2] = Antiproliferative activity against human NCI-ADR-RES cells after 48 hrs; type: functional; outline: as §1
A549 = experiment: Antiproliferative activity against human A549 cells after 48 hrs; type: functional; conditions: A549, 48 h; outline: as §1
K562 = experiment: Antiproliferative activity against human K562 cells after 48 hrs; type: functional; conditions: K562, 48 h; outline: as §1
HT-29 = experiment: Antiproliferative activity against human HT29 cells after 48 hrs; type: functional; conditions: HT-29, 48 h; outline: as §1
IGROV-1 = experiment: Antiproliferative activity against human IGROV1 cells after 48 hrs; type: functional; conditions: IGROV-1, 48 h; outline: as §1
SN12C = experiment: Antiproliferative activity against human SN12C cells after 48 hrs; type: functional; outline: as §1
A498 = experiment: Antiproliferative activity against human A498 cells after 48 hrs; type: functional; conditions: A498, 48 h; outline: as §1
MOLT-4 = experiment: Antiproliferative activity against human MOLT4 cells after 48 hrs; type: functional; conditions: MOLT-4, 48 h; outline: as §1
SF-539 = experiment: Antiproliferative activity against human SF539 cells after 48 hrs; type: functional; conditions: SF-539, 48 h; outline: as §1
MCF7 = experiment: Drug level in human MCF7 cells at 10 uM per 10^6 cells after 0.5 hrs; type: ADME, cell-based; conditions: mcf7, 0.5 h
Outline: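 MCF7 cells kept in RPMI 1640 with 10% fetal calf serum at 37 °C, 5% CO2, then treated with 10 μM analog. Intracellular analog measured over time by HPLC-MS in positive-ion MRM mode. Quantified against calibration curves made by spiking an artificial matrix with standards plus internal standard, using analyte/IS peak-area ratios and linear regression. Reported as pmol per 1×10^6 cells.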

SNB-75 = experiment: Antiproliferative activity against human SNB75 cells after 48 hrs; type: functional; conditions: SNB-75, 48 h; outline: as §1
SF-268 = experiment: Antiproliferative activity against human SF268 cells after 48 hrs; type: functional; conditions: SF-268, 48 h; outline: as §1
T47D = experiment: Antiproliferative activity against human T47D cells after 48 hrs; type: functional
Outline: (§2)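 NCI 60-cell-line screen. Lines grown in RPMI 1640 with 5% fetal bovine serum and 2 mM L-glutamine, plated at 5,000–40,000 cells/well according to doubling time, left 24 h at 37 °C in 5% CO2. Drug stocks in DMSO at 400-fold the top final concentration. Five 10-fold dilutions, 10−4 to 10−8 M, incubated 48 h. Growth read spectrophotometrically as net protein; GI50 taken as 50% reduction.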

SK-OV-3 = experiment: Antiproliferative activity against human SKOV3 cells after 48 hrs; type: functional; conditions: SK-OV-3, 48 h; outline: as §1
OVCAR-8 = experiment: Antiproliferative activity against human OVCAR8 cells after 48 hrs; type: functional; conditions: OVCAR-8, 48 h; outline: as §1
TK-10 = experiment: Antiproliferative activity against human TK10 cells after 48 hrs; type: functional; conditions: TK-10, 48 h; outline: as §2
UACC-257 = experiment: Antiproliferative activity against human UACC257 cells after 48 hrs; type: functional; conditions: UACC-257, 48 h; outline: as §2
M14 = experiment: Antiproliferative activity against human M14 cells after 48 hrs; type: functional; conditions: M14, 48 h; outline: as §1
HOP-92 = experiment: Antiproliferative activity against human HOP92 cells after 48 hrs; type: functional; conditions: HOP-92, 48 h; outline: as §1
HOP-62 = experiment: Antiproliferative activity against human HOP62 cells after 48 hrs; type: functional; conditions: HOP-62, 48 h; outline: as §1
Hs-578T = experiment: Antiproliferative activity against human HS578T cells after 48 hrs; type: functional; outline: as §1
RPMI-8226 = experiment: Antiproliferative activity against human RPMI8226 cells after 48 hrs; type: functional; conditions: RPMI-8226, 48 h; outline: as §1
HCC 2998 = experiment: Antiproliferative activity against human HCC2998 cells after 48 hrs; type: functional; conditions: HCC 2998, 48 h; outline: as §1
BT-549 = experiment: Antiproliferative activity against human BT549 cells after 48 hrs; type: functional; conditions: BT-549, 48 h; outline: as §1
SW-620 = experiment: Antiproliferative activity against human SW620 cells after 48 hrs; type: functional; conditions: SW-620, 48 h; outline: as §2
[3] = read-out: Log LC50 (the source's name) (converted)

**Q.** Which GI50 [1] does the source give for `C[C@@H](NC(=O)CCCCCCCCCCCCCCC[n+]1ccccc1)[C@@H](O)c1ccccc1.[Br-]` here?
**A.** 1.12 µM

**Q.** And the LC50 [1]?
**A.** > 100 µM

**Q.** And the TGI ([1]; read-out: Log TGI (converted))?
**A.** 3.72 µM

**Q.** And the GI50 (NCI-H23)?
**A.** 2.95 µM

**Q.** What about the CC50 (NCI-H23; [3]) of the same compound?
**A.** 56.2 µM

**Q.** And the TGI (NCI-H23; read-out: Log TGI (converted))?
**A.** 11.7 µM

**Q.** What about the GI50 [2] of the same compound?
**A.** 19.5 µM

**Q.** What about the LC50 [2] of the same compound?
**A.** 85.1 µM

**Q.** What about the TGI ([2]; read-out: Log TGI (converted)) of the same compound?
**A.** 40.7 µM

**Q.** What about the GI50 (A549) of the same compound?
**A.** 4.37 µM

**Q.** And the CC50 (A549; [3])?
**A.** > 100 µM

**Q.** And the TGI (A549; read-out: Log TGI (converted))?
**A.** 43.7 µM

**Q.** And the GI50 (K562)?
**A.** 0.832 µM

**Q.** What about the LC50 (K562) of the same compound?
**A.** > 100 µM

**Q.** What about the TGI (K562; read-out: Log TGI (converted)) of the same compound?
**A.** 3.98 µM

**Q.** And the GI50 (HT-29)?
**A.** 1.58 µM

**Q.** What about the LC50 (HT-29) of the same compound?
**A.** 7.59 µM

**Q.** And the TGI (HT-29; read-out: Log TGI (converted))?
**A.** 3.47 µM

**Q.** What about the GI50 (IGROV-1) of the same compound?
**A.** 1.62 µM

**Q.** What about the TGI (IGROV-1; read-out: Log TGI (converted)) of the same compound?
**A.** 3.31 µM

**Q.** And the GI50 (SN12C)?
**A.** 1.74 µM

**Q.** And the LC50 (50% net cell kill) (SN12C)?
**A.** 7.76 µM

**Q.** And the TGI (SN12C; read-out: Log TGI (converted))?
**A.** 3.63 µM

**Q.** And the GI50 (A498)?
**A.** 12.9 µM

**Q.** What about the CC50 (A498; [3]) of the same compound?
**A.** 61.7 µM

**Q.** What about the TGI (A498; read-out: Log TGI (converted)) of the same compound?
**A.** 28.2 µM

**Q.** What about the GI50 (MOLT-4) of the same compound?
**A.** 2.51 µM

**Q.** And the LC50 (MOLT-4)?
**A.** 100 µM

**Q.** And the TGI (MOLT-4; read-out: Log TGI (converted))?
**A.** 6.46 µM

**Q.** What about the GI50 (SF-539) of the same compound?
**A.** 2.04 µM

**Q.** What about the LC50 (SF-539) of the same compound?
**A.** > 100 µM

**Q.** What about the TGI (SF-539; read-out: Log TGI (converted)) of the same compound?
**A.** 5.5 µM

**Q.** And the Drug uptake (MCF7)?
**A.** 800 pmol

**Q.** And the GI50 (SNB-75)?
**A.** 2.95 µM

**Q.** What about the CC50 (SNB-75; [3]) of the same compound?
**A.** 9.77 µM

**Q.** What about the TGI (SNB-75; read-out: Log TGI (converted)) of the same compound?
**A.** 5.37 µM

**Q.** And the GI50 (SF-268)?
**A.** 1.66 µM

**Q.** What about the LC50 (SF-268) of the same compound?
**A.** 6.03 µM

**Q.** What about the TGI (SF-268; read-out: Log TGI (converted)) of the same compound?
**A.** 3.16 µM

**Q.** What about the GI50 (T47D) of the same compound?
**A.** 1.55 µM

**Q.** What about the CC50 (T47D; [3]) of the same compound?
**A.** > 100 µM

**Q.** And the TGI (T47D; read-out: Log TGI (converted))?
**A.** 6.46 µM

**Q.** What about the GI50 (SK-OV-3) of the same compound?
**A.** 3.09 µM

**Q.** What about the CC50 (SK-OV-3; [3]) of the same compound?
**A.** 60.3 µM

**Q.** And the TGI (SK-OV-3; read-out: Log TGI (converted))?
**A.** 13.5 µM

**Q.** And the GI50 (OVCAR-8)?
**A.** 2.75 µM

**Q.** What about the CC50 (OVCAR-8; [3]) of the same compound?
**A.** > 100 µM

**Q.** What about the TGI (OVCAR-8; read-out: Log TGI (converted)) of the same compound?
**A.** 13.5 µM

**Q.** What about the GI50 (TK-10) of the same compound?
**A.** 4.9 µM

**Q.** And the CC50 (TK-10; [3])?
**A.** 40.7 µM

**Q.** And the TGI (TK-10; read-out: Log TGI (converted))?
**A.** 15.8 µM

**Q.** And the GI50 (UACC-257)?
**A.** 1.58 µM

**Q.** What about the TGI (UACC-257; read-out: Log TGI (converted)) of the same compound?
**A.** 3.39 µM

**Q.** And the GI50 (M14)?
**A.** 3.39 µM

**Q.** And the LC50 (M14)?
**A.** 8.32 µM

**Q.** And the TGI (M14; read-out: Log TGI (converted))?
**A.** 3.89 µM

**Q.** What about the GI50 (HOP-92) of the same compound?
**A.** 0.0407 µM

**Q.** And the LC50 (HOP-92)?
**A.** 5.75 µM

**Q.** What about the TGI (HOP-92; read-out: Log TGI (converted)) of the same compound?
**A.** 0.912 µM

**Q.** What about the GI50 (HOP-62) of the same compound?
**A.** 2.69 µM

**Q.** And the CC50 (HOP-62; [3])?
**A.** 38 µM

**Q.** What about the TGI (HOP-62; read-out: Log TGI (converted)) of the same compound?
**A.** 8.91 µM

**Q.** What about the GI50 (Hs-578T) of the same compound?
**A.** 1.78 µM

**Q.** And the LC50 (Hs-578T)?
**A.** 9.12 µM

**Q.** And the TGI (Hs-578T; read-out: Log TGI (converted))?
**A.** 4.07 µM

**Q.** And the GI50 (RPMI-8226)?
**A.** 0.288 µM

**Q.** And the CC50 (RPMI-8226; [3])?
**A.** 5.13 µM

**Q.** And the TGI (RPMI-8226; read-out: Log TGI (converted))?
**A.** 1.91 µM

**Q.** What about the GI50 (HCC 2998) of the same compound?
**A.** 1.51 µM

**Q.** And the CC50 (HCC 2998; [3])?
**A.** 6.03 µM

**Q.** What about the TGI (HCC 2998; read-out: Log TGI (converted)) of the same compound?
**A.** 3.02 µM

**Q.** What about the GI50 (BT-549) of the same compound?
**A.** 0.0692 µM

**Q.** What about the LC50 (BT-549) of the same compound?
**A.** 3.39 µM

**Q.** What about the TGI (BT-549; read-out: Log TGI (converted)) of the same compound?
**A.** 1.07 µM

**Q.** And the GI50 (SW-620)?
**A.** 4.27 µM

**Q.** What about the LC50 (concentration killing 50% of cells) (SW-620) of the same compound?
**A.** 66.1 µM

**Q.** And the TGI (SW-620; read-out: Log TGI (converted))?
**A.** 17.4 µM
